Reference: ChEMBL document CHEMBL1629485, “Lead identification of conformationally restricted β-lactam type combretastatin analogues: synthesis, antiproliferative activity and tubulin targeting effects” (Eur J Med Chem, 2010)

Tests used:
MDA-MB-231 [1] = test: Cell cycle arrest in estrogen receptor deficient human MDA-MB-231 cells assessed as appearance of polyploidy at 1 uM after 24 hrs using propidium iodide staining by flow cytometry relative to control; type: functional
Procedure, shortened: (§1)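 MDA-MB-231 cells in DMEM with 10% FBS and 2 mM L-glutamine, seeded at 18 × 10⁴ cells/mL. Exposed to test agent at the stated final concentration, or to 1% (v/v) ethanol vehicle, for 24, 48 or 72 h. Harvested by scraping and centrifugation, then RNase A treatment and propidium iodide DNA staining for at least 30 min at 37 °C. 10,000 cells per sample read at 488 nm by flow cytometry; mean ± SD of three experiments.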

MDA-MB-231 [2] = test: Cell cycle arrest in estrogen receptor deficient human MDA-MB-231 cells assessed as accumulation at sub-G1 phase at 100 nM after 48 hrs using propidium iodide staining by flow cytometry relative to control; type: functional; procedure, shortened: as §1
MDA-MB-231 [3] = test: Cell cycle arrest in estrogen receptor deficient human MDA-MB-231 cells assessed as accumulation at G1 phase at 100 nM after 24 hrs using propidium iodide staining by flow cytometry relative to control; type: functional; procedure, shortened: as §1
MCF7 [4] = test: Antiproliferative activity against human MCF7 cells expressing estrogen receptor after 72 hrs by MTT assay; type: functional, cell-based; conditions: MCF7, 72 h
MDA-MB-231 [5] = test: Cell cycle arrest in estrogen receptor deficient human MDA-MB-231 cells assessed as accumulation at S phase at 100 nM after 48 hrs using propidium iodide staining by flow cytometry relative to control; type: functional; procedure, shortened: as §1
MDA-MB-231 [6] = test: Cell cycle arrest in estrogen receptor deficient human MDA-MB-231 cells assessed as appearance of polyploidy at 10 uM after 72 hrs using propidium iodide staining by flow cytometry relative to control; type: functional
Procedure, shortened: (§2)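 MDA-MB-231 cells seeded at 18 × 10⁴ cells/mL and exposed to 1% (v/v) ethanol vehicle or compound at final concentrations (10 nM, 100 nM, 10 µM at all times; 1 µM also at 24 and 72 h). Cells harvested after 24, 48 or 72 h and treated with RNase A and propidium iodide for at least 30 min at 37 °C. 10,000 cells read at 488 nm by flow cytometry. Percent cells per phase reported, including polyploid; mean ± SD of three experiments.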

MDA-MB-231 [7] = test: Cell cycle arrest in estrogen receptor deficient human MDA-MB-231 cells assessed as accumulation at sub-G1 phase at 10 uM after 48 hrs using propidium iodide staining by flow cytometry relative to control; type: functional; procedure, shortened: as §1
MDA-MB-231 [8] = test: Cell cycle arrest in estrogen receptor deficient human MDA-MB-231 cells assessed as accumulation at G1 phase at 100 nM after 72 hrs using propidium iodide staining by flow cytometry relative to control; type: functional; procedure, shortened: as §1
MDA-MB-231 [9] = test: Cell cycle arrest in estrogen receptor deficient human MDA-MB-231 cells assessed as accumulation at G1 phase at 10 uM after 72 hrs using propidium iodide staining by flow cytometry relative to control; type: functional; procedure, shortened: as §1
MDA-MB-231 [10] = test: Cell cycle arrest in estrogen receptor deficient human MDA-MB-231 cells assessed as appearance of polyploidy at 10 nM after 72 hrs using propidium iodide staining by flow cytometry relative to control; type: functional; procedure, shortened: as §1
MDA-MB-231 [11] = test: Cell cycle arrest in estrogen receptor deficient human MDA-MB-231 cells assessed as accumulation at sub-G1 phase at 10 uM after 24 hrs using propidium iodide staining by flow cytometry relative to control; type: functional; procedure, shortened: as §1
MDA-MB-231 [12] = test: Cell cycle arrest in estrogen receptor deficient human MDA-MB-231 cells assessed as accumulation at G2/M phase at 100 nM after 48 hrs using propidium iodide staining by flow cytometry relative to control; type: functional; procedure, shortened: as §1
MDA-MB-231 [13] = test: Cell cycle arrest in estrogen receptor deficient human MDA-MB-231 cells assessed as accumulation at S phase at 10 uM after 24 hrs using propidium iodide staining by flow cytometry relative to control; type: functional; procedure, shortened: as §1
MDA-MB-231 [14] = test: Cell cycle arrest in estrogen receptor deficient human MDA-MB-231 cells assessed as appearance of polyploidy at 10 uM after 24 hrs using propidium iodide staining by flow cytometry relative to control; type: functional; procedure, shortened: as §1
MDA-MB-231 [15] = test: Cell cycle arrest in estrogen receptor deficient human MDA-MB-231 cells assessed as appearance of polyploidy at 1 uM after 72 hrs using propidium iodide staining by flow cytometry relative to control; type: functional; procedure, shortened: as §1
MDA-MB-231 [16] = test: Cell cycle arrest in estrogen receptor deficient human MDA-MB-231 cells assessed as accumulation at G1 phase at 100 nM after 48 hrs using propidium iodide staining by flow cytometry relative to control; type: functional; procedure, shortened: as §1
MDA-MB-231 [17] = test: Cell cycle arrest in estrogen receptor deficient human MDA-MB-231 cells assessed as accumulation at S phase at 10 uM after 72 hrs using propidium iodide staining by flow cytometry relative to control; type: functional; procedure, shortened: as §1
MDA-MB-231 [18] = test: Cell cycle arrest in estrogen receptor deficient human MDA-MB-231 cells assessed as accumulation at G2/M phase at 100 nM after 72 hrs using propidium iodide staining by flow cytometry relative to control; type: functional; procedure, shortened: as §1
MDA-MB-231 [19] = test: Cell cycle arrest in estrogen receptor deficient human MDA-MB-231 cells assessed as appearance of polyploidy at 100 nM after 48 hrs using propidium iodide staining by flow cytometry relative to control; type: functional; procedure, shortened: as §2
MDA-MB-231 [20] = test: Cell cycle arrest in estrogen receptor deficient human MDA-MB-231 cells assessed as accumulation at S phase at 10 nM after 72 hrs using propidium iodide staining by flow cytometry relative to control; type: functional; procedure, shortened: as §1
MDA-MB-231 [21] = test: Cell cycle arrest in estrogen receptor deficient human MDA-MB-231 cells assessed as accumulation at S phase at 10 uM after 48 hrs using propidium iodide staining by flow cytometry relative to control; type: functional; procedure, shortened: as §1
MDA-MB-231 [22] = test: Cell cycle arrest in estrogen receptor deficient human MDA-MB-231 cells assessed as accumulation at G2/M phase at 100 nM after 24 hrs using propidium iodide staining by flow cytometry relative to control; type: functional; procedure, shortened: as §1
MCF7 [23] = test: Cytotoxicity against human MCF7 cells expressing estrogen receptor assessed as LDH release at 10 uM; type: functional
Procedure, shortened: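 After compound treatment, LDH was measured with a commercial LDH kit. Result is % cell lysis at 10 μM compound.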

MDA-MB-231 [24] = test: Cell cycle arrest in estrogen receptor deficient human MDA-MB-231 cells assessed as appearance of polyploidy at 10 uM after 48 hrs using propidium iodide staining by flow cytometry relative to control; type: functional; procedure, shortened: as §2
MDA-MB-231 [25] = test: Cell cycle arrest in estrogen receptor deficient human MDA-MB-231 cells assessed as accumulation at sub-G1 phase at 10 nM after 72 hrs using propidium iodide staining by flow cytometry relative to control; type: functional; procedure, shortened: as §1
MDA-MB-231 [26] = test: Cell cycle arrest in estrogen receptor deficient human MDA-MB-231 cells assessed as accumulation at sub-G1 phase at 10 nM after 24 hrs using propidium iodide staining by flow cytometry relative to control; type: functional; procedure, shortened: as §1
MDA-MB-231 [27] = test: Cell cycle arrest in estrogen receptor deficient human MDA-MB-231 cells assessed as accumulation at S phase at 1 uM after 72 hrs using propidium iodide staining by flow cytometry relative to control; type: functional; procedure, shortened: as §1
MDA-MB-231 [28] = test: Cell cycle arrest in estrogen receptor deficient human MDA-MB-231 cells assessed as accumulation at S phase at 10 nM after 24 hrs using propidium iodide staining by flow cytometry relative to control; type: functional; procedure, shortened: as §1
MDA-MB-231 [29] = test: Cell cycle arrest in estrogen receptor deficient human MDA-MB-231 cells assessed as appearance of polyploidy at 100 nM after 72 hrs using propidium iodide staining by flow cytometry relative to control; type: functional; procedure, shortened: as §2
MDA-MB-231 [30] = test: Cell cycle arrest in estrogen receptor deficient human MDA-MB-231 cells assessed as accumulation at G1 phase at 10 nM after 72 hrs using propidium iodide staining by flow cytometry relative to control; type: functional; procedure, shortened: as §1

## COc1ccc(C2CC(=O)N2c2cc(OC)c(OC)c(OC)c2)cc1O (stereo not given)
MDA-MB-231 [1]
  Activity: 4.31%
MDA-MB-231 [2]
  Activity: 37.5%
MDA-MB-231 [3]
  Activity: 18.95%
MCF7 [4]
  IC50: 17 nM
MDA-MB-231 [5]
  Activity: 8.9%
MDA-MB-231 [6]
  Activity: 3.38%
MDA-MB-231 [7]
  Activity: 51.27%
MDA-MB-231 [8]
  Activity: 13.9%
MDA-MB-231 [9]
  Activity: 17.14%
MDA-MB-231 [10]
  Activity: 3.55%
MDA-MB-231 [11]
  Activity: 3.18%
MDA-MB-231 [12]
  Activity: 36.42%
MDA-MB-231 [13]
  Activity: 3.72%
MDA-MB-231 [14]
  Activity: 3.85%
MDA-MB-231 [15]
  Activity: 5.97%
MDA-MB-231 [16]
  Activity: 10.76%
MDA-MB-231 [17]
  Activity: 9.66%
MDA-MB-231 [18]
  Activity: 12.62%
MDA-MB-231 [19]
  Activity: 4.61%
MDA-MB-231 [20]
  Activity: 9.08%
MDA-MB-231 [21]
  Activity: 4.47%
MDA-MB-231 [22]
  Activity: 59.43%
MCF7 [23]
  Activity: 9%
MDA-MB-231 [24]
  Activity: 2.28%
MDA-MB-231 [25]
  Activity: 15.25%
MDA-MB-231 [26]
  Activity: 3.72%
MDA-MB-231 [27]
  Activity: 7.76%
MDA-MB-231 [28]
  Activity: 12.55%
MDA-MB-231 [29]
  Activity: 2.99%
MDA-MB-231 [30]
  Activity: 48.24%
